Compound activity as filed in PubChem BioAssay.
Shown are actives, neighbours in structure and some others; about 2.6% of the full set was active somewhere.
MEKK3 PB1 HTS – modulators of MEKK3-MEK5 PB1 binding, primary screen, biochemical, wildtype MEKK3, multiplex bead flow cytometry, Alexa488-MEK5 | AID 1529, 2009 | binding response (% of control), % at 10 µM | 290,000 compounds, 1.4% hits | Mitogen-activated protein kinase kinase kinase 3 (Homo sapiens), Q99759 | bead-based flow cytometry, Alexa488-MEK5 binding to MEKK3; actives lie on both sides; 0 = blocked by unlabeled MEK5, 100 = vehicle;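 active = binding response more than 3 SD above or below the average of its plate-row segment, actives on both sides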;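 note: Alexa488 bead fluorescence after subtracting the streptavidin-only scavenger bead signal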
Target sequence (Q99759 whole entry, looked up): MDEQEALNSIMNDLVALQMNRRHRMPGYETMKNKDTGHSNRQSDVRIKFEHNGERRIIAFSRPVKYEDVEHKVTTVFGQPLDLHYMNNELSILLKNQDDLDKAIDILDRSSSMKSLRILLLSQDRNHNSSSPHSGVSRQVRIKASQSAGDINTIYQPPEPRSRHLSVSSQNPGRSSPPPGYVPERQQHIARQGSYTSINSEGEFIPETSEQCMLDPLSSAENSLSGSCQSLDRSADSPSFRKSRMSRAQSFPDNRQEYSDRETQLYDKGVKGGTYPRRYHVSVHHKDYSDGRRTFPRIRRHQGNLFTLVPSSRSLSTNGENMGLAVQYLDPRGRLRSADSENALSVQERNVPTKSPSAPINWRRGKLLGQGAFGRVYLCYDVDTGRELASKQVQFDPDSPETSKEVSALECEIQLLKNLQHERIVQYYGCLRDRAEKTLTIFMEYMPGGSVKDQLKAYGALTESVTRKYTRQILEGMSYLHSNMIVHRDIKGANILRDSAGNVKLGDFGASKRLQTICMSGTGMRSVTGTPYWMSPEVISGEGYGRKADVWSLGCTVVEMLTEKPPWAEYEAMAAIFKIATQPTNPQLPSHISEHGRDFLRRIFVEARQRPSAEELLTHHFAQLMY
Hep lipid drop – inhibitors of hepatocyte lipid droplet formation, primary screen, imaging, high-throughput imaging, BODIPY stain; AML12 mouse hepatocytes, oleate lipid droplets; inhibition, % at 6.5 µM; 240,000 compounds, 0.4% hits;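 active = lipid droplet intensity inhibited by at least 50%, with more than 500 cells counted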
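Test system: AML12 hepatocytes (mouse); reagent: oleate loading, 100 µM; dosing: one dose, 6.5 µM compound; incubation: overnight exposure; signal: fluorescence imaging, 20x objective, two fields per well; read-out basis: % inhibition of corrected integrated BODIPY droplet signal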
MEKK2wt PB1 HTS – modulators of MEK5 binding to wildtype MEKK2, primary screen, biochemical, multiplex bead flow cytometry, Alexa488-MEK5. binding response (% of control), % at 10 µM. Alexa488-MEK5 binding to MEKK2 WT; actives lie on both sides. Mitogen-activated protein kinase kinase kinase 2 (Homo sapiens), Q9Y2U5. 290,000 compounds, 1.1% hits; in the data active = binding response below about 67% or above about 130%
MEKK2 mut-MEK5 – MEK5 binding signal on mutant MEKK2 PB1, primary screen, biochemical, multiplex bead flow cytometry, Alexa488-MEK5 | Alexa488-MEK5 binding to MEKK2 mutant | percent response, % at 10 µM | 290,000 compounds, 0.35% hits; in the data active = percent response above about 24%, passing the limit was not always enough
MEKK2wt confirm – modulators of MEK5 binding to wildtype MEKK2, confirmation, biochemical, single concentration, multiplex bead flow cytometry. 5,900 compounds, 2.4% hits. shares compounds with MEKK3 PB1 HTS. Alexa488-MEK5 binding to MEKK2 WT; actives lie on both sides. binding response (% of control), % at 10 µM; in the data active = binding response below about 16% or above about 210%; inactive = in between
MEKK2mut-MEK5 – mutant MEKK2 PB1-MEK5 binding signal retest – biochemical, single concentration, multiplex bead flow cytometry, confirmation; shares compounds with MEKK3 PB1 HTS; Alexa488-MEK5 binding to MEKK2 mutant; percent response, % at 10 µM; 5,900 compounds, 2% hits; AID 1893, 2009; in the data active = percent response mostly above about 71%, no sharp cut-off; inactive = mostly below about 38%;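 note: higher means compound restores mutant binding toward wildtype level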
MEKK3 confirm – MEKK3 wild-type PB1 binding to MEK5, inhibitors, confirmation, biochemical, bead multiplex flow cytometry, single concentration, wildtype; shares compounds with MEKK3 PB1 HTS; Alexa488-MEK5 binding to MEKK3; active compounds read low; binding response (% of control), % at 10 µM; 5,900 compounds, 1.8% hits;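 active = binding response below 72% of control, or above a set upper limit, though filed actives all read lower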;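 note: 100% = DMSO only wells and 0% = binding blocked by excess unlabeled MEK5; lower values mean stronger disruption of MEK5 binding to MEKK3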
Numbers without * were called inactive; . = not tested or not shown; [ ] = another dose, or the depositor's remark.

SMILES	MEKK3 PB1 HTS	Hep lipid drop	MEKK2wt PB1 HTS	MEKK2 mut-MEK5	MEKK2wt confirm	MEKK2mut-MEK5	MEKK3 confirm
CCOc1cc(CNCCSc2nnnn2C)cc(Br)c1OCc1ccccc1F	106.0	.	136.0*	11.0	135.0	17.0	108.0
Cc1cc(C)cc(C(=O)NCCC(=O)N2CCC3(CC2)NCCc2[nH]cnc23)c1	101.0	0.7	102.0	2.0	.	.	.
C=CCN(c1ccccc1OC)S(=O)(=O)c1cccc(C(=O)OCC(=O)c2c[nH]c3ccccc23)c1	138.0*	-35.5	119.0	0.0	115.0	0.0	103.0
O=C(CSc1ccc(-c2nc3ccccc3[nH]2)cn1)Nc1ccc(S(=O)(=O)NC2CC2)cc1	165.0*	1.2	112.0	1.0	102.0	0.0	98.0
CC(=O)CN1Cc2ccccc2/C1=N\C(=O)Nc1ccccc1	77.0*[inhibitor]	.	86.0	-9.0	101.0	-6.0	101.0
COc1cc(/C=N/NC(=O)COc2cc(C)cc(C)c2)ccc1OS(=O)(=O)c1ccc(C)cc1	135.0*	11.8	98.0	0.0	98.0	1.0	101.0
Cc1ccnc2nc(C(=O)OCC(=O)NCCc3ccc(Cl)cc3)nn12	135.0*	-1.2	104.0	0.0	69.0	-24.0	62.0*
CC(=O)Nc1ccc(S(=O)(=O)NCCNc2ccccc2[N+](=O)[O-])cc1	128.0*	-9.7	112.0	0.0	106.0	-2.0	106.0
CCCNC(=O)CN1C(=O)NC(CCc2ccccc2)C1=O (configuration not stated)	83.0	3.7	86.0	-4.0	.	.	.
CCc1nc(SCC(=O)Nc2nnc(CC)s2)c2c(C)c(C)sc2n1	102.0	.	104.0	1.0	.	.	.
O=C(NCc1ccc(F)cc1)C1CCN(S(=O)(=O)c2cccc3nonc23)CC1	102.0	-1.2	103.0	0.0	.	.	.
Cc1cc(NS(=O)(=O)c2cn(C)nc2C)no1	104.0	-2.3	104.0	2.0	.	.	.
CC(C)c1ccc(NC(=S)NC2CCN(Cc3ccccc3)CC2)cc1	101.0	-1.1	112.0	1.0	.	.	.
CCN(C(=O)c1ccco1)c1nnc(-c2ccc(OC)cc2)s1	66.0*[inhibitor]	-1.1	78.0	4.0	104.0	-2.0	103.0
C/C(=N/NS(=O)(=O)c1ccc(CC(C)C)cc1)c1ccncc1	102.0	4.9	114.0	6.0	.	.	.
CCN(CC)CCCN(C(=O)c1ccccc1F)c1nc(-c2ccc(OC)cc2)cs1	104.0	1.7	156.0*	21.0	150.0	27.0	107.0
CC(C)(C)c1n[nH]c(=S)n(/N=C/c2cccs2)c1=O	147.0*	9.8	109.0	0.0	104.0	15.0	104.0
CCC(=O)Nc1ccc(NC(=O)c2ccco2)cc1	104.0	.	99.0	-2.0	.	.	.
Nc1ccccc1C(=O)NNC1=C(C(=O)C(F)(F)F)CCC1	103.0	2.5	106.0	4.0	.	.	.
S=c1[nH]nc(-c2ccc(Cl)cc2)n1CCCN1CCOCC1	118.0	2.3	119.0	431.0*	100.0	-6.0	103.0
O=C1OC(/C(=C\Nc2cc(Cl)ccc2O)[N+](=O)[O-])c2ccccc21 (configuration not stated)	38.0*[inhibitor]	-0.5	52.0	-17.0	100.0	-1.0	103.0
CC(C)(C)NC(=O)COc1ccc(CNCc2cccnc2)cc1	56.0*[inhibitor]	-1.7	71.0	-10.0	98.0	-2.0	101.0
Cc1n[nH]c(=S)n(/N=C/c2cccs2)c1=O	102.0	-2.3	103.0	6.0	.	.	.
CC(C)(C)NC(=O)CCN(/N=C/c1ccccc1)C1=NS(=O)(=O)c2ccccc21	103.0	.	102.0	6.0	.	.	.
CCNc1ccc(C(=O)OCC(=O)NCc2ccccc2Cl)cc1[N+](=O)[O-]	140.0*	-37.8	111.0	1.0	100.0	-2.0	102.0
SMILES	MEKK3 PB1 HTS	Hep lipid drop	MEKK2wt PB1 HTS	MEKK2 mut-MEK5	MEKK2wt confirm	MEKK2mut-MEK5	MEKK3 confirm
Cc1cccc(CC(=O)NCCn2c(C)cc3ccccc32)c1	79.0*[inhibitor]	-9.3	63.0*[inhibitor]	0.0	105.0	-1.0	100.0
O=C(CSc1ccc2nnc(-c3ccc(F)cc3)n2n1)N1CCCc2ccccc21	134.0*	2.5	102.0	0.0	101.0	5.0	104.0
O=C(Nc1ccc2c(c1)OCO2)c1ccc(NC2CC2)c([N+](=O)[O-])c1	151.0*	-13.3	112.0	1.0	100.0	-7.0	101.0
Cc1ccc(NC(=S)Nc2ccc3cn[nH]c3c2)cc1C	104.0	-24.0	109.0	32.0	.	.	.
COc1ccc(S(=O)(=O)NCCSc2ccc(C)cc2)cc1OC	122.0*	.	123.0	9.0	98.0	1.0	100.0
COc1ccc(N2CCN(CCCNC(=O)Cn3c(=O)c4cccn4c4cccnc43)CC2)cc1	102.0	-0.3	138.0*	11.0	143.0	29.0	99.0
CC(C)OC(=O)/C(=C\c1ccc2c(c1)c1ccccc1n2C)NC(=O)c1ccccc1	90.0	.	85.0	-5.0	.	.	.
O=C(CC1C(=O)NCCN1CC1CCCCC1)NCc1ccc(F)cc1 (configuration not stated)	99.0	7.4	113.0	-2.0	.	.	.
Cc1cccc(OC(C)C(=O)N2CCCN(C)CC2)c1C (configuration not stated)	103.0	-1.9	106.0	0.0	.	.	.
Cc1ccc(C(=O)NCCc2nnc3ccc(SCC(=O)Nc4c(C)cc(C)cc4C)nn23)cc1	133.0*	-18.1	108.0	1.0	103.0	2.0	101.0
COc1cccc(CN2CC(C(=O)NCCCCc3ccccn3)CCC2=O)c1 (configuration not stated)	100.0	0.6	100.0	-3.0	.	.	.
O=C(CN1CCN(S(=O)(=O)c2ccc(Br)cc2)CC1)N/N=C/c1ccco1	162.0*	-5.7	108.0	1.0	103.0	5.0	100.0
Cc1c(NS(=O)(=O)c2ccccc2)c(=O)n(-c2ccccc2)n1C	126.0*	1.7	124.0	7.0	92.0	-8.0	97.0
COc1ccc2c(c1)CC/C(=C\C=C\c1ccccc1OC)C2=O	78.0	8.0	61.0	-3.0	.	.	.
CCSc1nc2sc3c(c2c(=O)n1-c1ccccc1)CCN(C(C)C)C3	101.0	5.1	106.0	5.0	.	.	.
CC1(C(=O)O)CCC(C(=O)Nc2ccc(F)cc2)C1(C)C (configuration not stated)	100.0	.	101.0	1.0	.	.	.
